High-throughput results: PubChem, Broad Institute
Only some compounds are listed: those with a hit (about 2.9% of all), similar ones and a draw of the others.
FGF22 binding-1: binders of human FGF22 protein, primary screen, FGF22 synaptogenesis inhibitor project, biophysical, thermal shift, single point | Fibroblast growth factor 22 (Homo sapiens), Q9HCT0 | 340,000 tested, 1.5% active | activity (Tm shift, normalised), % at 9.99 µM | recombinant FGF22 thermal shift, SYPRO orange fluorescence; percent of sucrose octasulfate shift, DMSO zero;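 active = mean Tm shift, scaled 0 neutral to 100 positive control, at about 1.3% or above, every replicate too, limit read from the data; inconclusive = no clear call, values can overlap the other calls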
Target sequence (Q9HCT0 whole entry, looked up): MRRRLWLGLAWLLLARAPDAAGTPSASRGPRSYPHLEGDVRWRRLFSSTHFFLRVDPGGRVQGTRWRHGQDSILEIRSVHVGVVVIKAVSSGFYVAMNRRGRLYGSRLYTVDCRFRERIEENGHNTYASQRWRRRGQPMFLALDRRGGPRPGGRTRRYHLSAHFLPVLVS
PGC1a acetyl inh: inhibitors of PGC1a acetylation signal, primary screen, cell-based, U2OS, AlphaScreen, inhibitor mode | AID 651687, 2012 | 350,000 tested, 0.17% active | inhibition, % at 15.6 µM | AlphaScreen anti-acetyl-lysine; with virally co-expressed GCN5 acetyltransferase;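 active = every replicate shows inhibition of at least 40%; inconclusive = mean inhibition at least 40% but some replicate below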;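 also: 0% = neutral control wells and 100% = positive control wells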
Vif inh: HIV Vif self-association inhibitors, primary screen, imaging, HEK293T, single point; AID 602346, 2012; 340,000 tested, 0.35% active; inhibition, % at 7.49 µM; HEK293T cells, Vif self-association by quenched fluorescence, 24 h; in the data active = inhibition above about 50%, passing the limit was not always enough; inconclusive = no clear call, values can overlap the other calls; inactive = below about 31%
PglD inh: C. jejuni PglD acetyltransferase inhibitors, primary screen, biochemical, DTNB colorimetric, single point. AID 602405, 2012. purified PglD enzyme, DTNB colorimetric CoA detection. UDP-N-acetylbacillosamine N-acetyltransferase PglD (Campylobacter jejuni). inhibition, % at 12.5 µM. 360,000 tested, 0.098% active; in the data active = inhibition above about 16%, passing the limit was not always enough; inconclusive = no clear call, values can overlap the other calls
rRNA inh HTS: reduced GFP signal of wild-type E. coli, primary screen, bacterial rRNA inhibitor project, GFP/RFP fluorescence, OD600, single point. E. coli WT GFP vs humanized-ribosome RFP mutants, 24 h; stronger effect = lower value; DMSO median 0, no signal -100. GFP signal change (wild-type ribosome), % (test concentration not listed). 350,000 tested, 1.6% active. AID 720706, 2013;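 active = significant combined selectivity score with lowered wild-type GFP, culture density cut under 30%, mutant RFP and density less affected; inactive = any of these conditions unmet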
Cneo AK release: Cryptococcus neoformans cell lysis inducers, primary screen, AK release luminescence, single concentration; C. neoformans lysis, adenylate kinase release luminescence, 4 h; normalised: neutral wells 0, clomiphene wells 100; lysis activity, % at 15 µM; 360,000 tested, 0.2% active; AID 651654, 2012;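 active = mean lysis activity across replicates of at least 80%, whatever share of replicates individually reach that level; inactive = mean lysis activity below 80%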
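Test system: log-phase Cryptococcus neoformans yeast cells; Quantity: yeast cell density of 5 × 10^6 cells/mL; Buffer or medium: YPD; Doses: single compound concentration per well; Timing: 4 h at 37 °C static, read 1 h later; Measured by: AK luminescence; Read-out basis: lysis from increased AK signal; Control set: Clomiphene as positive control.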
FGF22 binding-2: binders of human FGF22 protein, dose response, FGF22 synaptogenesis inhibitor project, biophysical, thermal shift, cherry-pick retest | shares compounds with FGF22 binding-1 | recombinant FGF22 thermal shift, SYPRO orange fluorescence | thermal shift activity, °C (ΔTm) at 38 µM | 1,000 tested, 2% active;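 active = fitted rise in melting shift crosses a set limit at or below the top valid dose tested; inconclusive = flat fit at mid-level activity, or a poor quality fit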
TSA no protein: compound-only thermal shift signal without protein, dose response, artefact control for FGF22 binder project, biochemical, cherry-picked samples, RT-PCR instrument; shares compounds with FGF22 binding-1; compound-only SYPRO orange thermal shift counter-screen, no protein; AID 743019, 2013; AC50, µM (top dose mostly 38 µM); 1,000 tested, 2% active;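 active = rising signal whose fitted curve reaches the 0.54 level within the top valid dose, showing a melting point, actives reach about 13 µM in these data; inactive = the rest, including activity in the opposite direction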; also: value is where the raw curve crosses a fixed level and not half-maximal
* marks the source's active call; other numbers are inactive results; [ ] = another dose, or the depositor's remark.

For NCCOc1ccccc1OCCN the results were FGF22 binding-1 -0.1, Vif inh 0.1, PglD inh 0.6, rRNA inh HTS 16.6 and Cneo AK release 0.6.
Screening CS(=O)(=O)N1CC(=O)N2[C@H](CO)[C@@H](c3ccc(C#CCc4ccccc4)cc3)[C@H]2C1 returned FGF22 binding-1 1.3*, PGC1a acetyl inh 4.1, rRNA inh HTS 1.0, FGF22 binding-2 0.098 and TSA no protein inactive.
For COc1ccc(C(=O)OCC(=O)c2cc(OC)ccc2OC)c(OC)c1 the results were PGC1a acetyl inh -12.7, Vif inh -5.2, PglD inh -8.5 and Cneo AK release -0.3.
For COc1ccc(C)cc1NC(=S)NNC(=O)c1ccccc1Cl the results were PGC1a acetyl inh 3.9, Vif inh 0.6, PglD inh -11.7 and Cneo AK release 7.8.
Screening Cc1ccc(S(=O)(=O)N(C)/N=C/c2ccc(N(C)C)cc2)cc1 returned FGF22 binding-1 20.4*, PGC1a acetyl inh -1.2, Vif inh 18.4, PglD inh -5.3, rRNA inh HTS 2.8, Cneo AK release 0.4, FGF22 binding-2 0.158 and TSA no protein inactive.
O=C(c1ccc2c(c1)OCO2)N1CC(=O)N2[C@H](C1)[C@H](c1ccc(C#CCC3CCCC3)cc1)[C@@H]2CO was read as FGF22 binding-1 2.3*, PGC1a acetyl inh -6.9, rRNA inh HTS -1.7, FGF22 binding-2 0.049 and TSA no protein inactive.
C[C@@H]1CN([C@@H](C)CO)C(=O)c2cc(C3=CCCC3)cnc2O[C@@H]1CN(C)C(=O)Nc1cccc(F)c1 was read as FGF22 binding-1 0.0, PGC1a acetyl inh -131.2, PglD inh 2.5, rRNA inh HTS -5.3 and Cneo AK release -2.9.
`COc1ccc(N2C(=O)C(CC(=O)Nc3ccccc3)N(Cc3ccccn3)C2=S)cc1` (stereo not given) gave FGF22 binding-1 1.7*, PGC1a acetyl inh 0.6, Vif inh -1.2, PglD inh -6.3, rRNA inh HTS -10.8, Cneo AK release 2.6, FGF22 binding-2 -0.015 and TSA no protein inactive.
For COc1ccccc1/C=C/C(=O)N1CCOCC1 the results were PGC1a acetyl inh 3.5, Vif inh -0.7, PglD inh 0.5 and Cneo AK release 0.2.
CC(=O)N1[C@H](CO)[C@@H](c2ccccc2)C12CN(C(=O)Cc1ccccc1)C2 was read as FGF22 binding-1 1.6*, PGC1a acetyl inh 3.1, rRNA inh HTS 1.3, FGF22 binding-2 -0.025 and TSA no protein inactive.
Screening O=C(N[C@@H]1CC[C@@H](CCNS(=O)(=O)Cc2ccccc2)O[C@@H]1CO)c1cnccn1 returned FGF22 binding-1 0.0, PGC1a acetyl inh 2.6, PglD inh 10.3, rRNA inh HTS -0.5 and Cneo AK release -1.1.
`O=C(C[C@H]1CC[C@H]2[C@@H](COC[C@@H](O)CN2C(=O)C2CC2)O1)NCc1ccncc1` gave FGF22 binding-1 6.3*, PGC1a acetyl inh -3.8, PglD inh 1.3, rRNA inh HTS 0.8, Cneo AK release -1.5, FGF22 binding-2 0.012[42 µM] and TSA no protein inactive.
Screening O=C(N[C@@H]1CC[C@@H](CCNS(=O)(=O)c2ccc(Cl)cc2)O[C@H]1CO)c1cccc(F)c1 returned FGF22 binding-1 0.4, PGC1a acetyl inh -4.9, PglD inh 7.8, rRNA inh HTS -3.1 and Cneo AK release -2.6.
Screening COc1cccc(C#Cc2ccc([C@H]3[C@@H](CO)N4C(=O)CN(C(=O)c5ccccc5)C[C@@H]34)cc2)c1 returned FGF22 binding-1 1.4*, PGC1a acetyl inh -20.8, rRNA inh HTS 3.3, FGF22 binding-2 0.001[42 µM] and TSA no protein inactive.
Screening CC(=O)N(C)C[C@@H]1Oc2c(cccc2N(C)C)C(=O)N(C)C[C@@H]1C returned rRNA inh HTS 0.6.
For COc1ccc(NC(=O)N(C)C[C@@H]2OCCCC[C@@H](C)Oc3ccc(NC(=O)Nc4cccc5ccccc45)cc3C(=O)N([C@H](C)CO)C[C@@H]2C)cc1 the results were FGF22 binding-1 -0.4, PGC1a acetyl inh -3.0, PglD inh 1.1, rRNA inh HTS 0.6 and Cneo AK release 1.2.
Screening CCOC(=O)Cc1cc(=O)n2[nH]c(C)c(-c3ccccc3)c2n1 returned PGC1a acetyl inh -5.8, Vif inh 14.2, PglD inh 0.5 and Cneo AK release 0.2.
For C[C@@H]1CN(C)C(=O)Cc2cc(N)ccc2O[C@@H]1CN(C)C the results were rRNA inh HTS 2.6.
`C[C@H]1CN([C@@H](C)CO)C(=O)c2cc(-c3cccnc3)cnc2O[C@H]1CN(C)C(=O)C1CCC1` gave FGF22 binding-1 -0.1, PGC1a acetyl inh 5.4, PglD inh -0.3, rRNA inh HTS 6.3 and Cneo AK release -0.9.
Screening O=C(Nc1ccc(S(=O)(=O)Nc2ccccc2)cc1)C1CC1 returned FGF22 binding-1 -0.2, PGC1a acetyl inh -2.8, PglD inh 0.1, rRNA inh HTS -1.1 and Cneo AK release -0.5.
COCC(=O)N1[C@H](CO)[C@H](c2ccccc2)C12CN(C(=O)c1ccccc1)C2 was read as FGF22 binding-1 1.3*, PGC1a acetyl inh -3.6, rRNA inh HTS 1.8, FGF22 binding-2 -0.03[42 µM] and TSA no protein inactive.
`O=C(O)c1ccccc1NS(=O)(=O)c1ccc2ccccc2c1` gave FGF22 binding-1 1.6*, Vif inh 21.5, PglD inh 1.3, rRNA inh HTS -49.6, Cneo AK release -1.4, FGF22 binding-2 -0.049 and TSA no protein inactive.
